PAX8 reporter – inhibitors of PAX8 transcriptional activity in RMG-I cells; RMG-I TPO-luciferase reporter, SteadyGlo, 24 h; AID 652154; 1.2% of 360,000 active; inhibition, % at 12.6 µM;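 active = mean replicate inhibition at least 60% with every replicate also reaching 60%; inconclusive = only one of the two criteria is met; inactive = mean below 60% and not all replicates reaching 60%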;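 also: luciferase light reporting Pax8 driven TPO promoter activity; plate controls were median of neutral control wells for no effect and mitoxantrone controls for full effect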
RAD52 anneal inh – blocks human RAD52 DNA annealing. 0.46% of 360,000 active. inhibition, % at 18.7 µM. recombinant RAD52 DNA annealing, FRET fluorescence;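 active = every replicate showing at least 50% inhibition; inconclusive = mean inhibition at least 50% but not in every replicate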
RAD54 inh – inhibitors of human RAD54 branch migration; Q92698; RAD54 Holliday junction branch migration, FAM/BHQ fluorescence; inhibition, % at 10.4 µM; 0.14% of 360,000 active; AID 602329;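 active = mean normalized replicate activity at least 40 and at least half of replicates scoring 40 or more; inconclusive = only one of the two criteria met; inactive = mean below 40 and under half of replicates reaching 40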;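 also: 0% = median of neutral control wells and 100% = median of positive control wells; inhibitors cause a drop in the FAM fluorescence signal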
Target sequence (Q92698 whole entry, looked up): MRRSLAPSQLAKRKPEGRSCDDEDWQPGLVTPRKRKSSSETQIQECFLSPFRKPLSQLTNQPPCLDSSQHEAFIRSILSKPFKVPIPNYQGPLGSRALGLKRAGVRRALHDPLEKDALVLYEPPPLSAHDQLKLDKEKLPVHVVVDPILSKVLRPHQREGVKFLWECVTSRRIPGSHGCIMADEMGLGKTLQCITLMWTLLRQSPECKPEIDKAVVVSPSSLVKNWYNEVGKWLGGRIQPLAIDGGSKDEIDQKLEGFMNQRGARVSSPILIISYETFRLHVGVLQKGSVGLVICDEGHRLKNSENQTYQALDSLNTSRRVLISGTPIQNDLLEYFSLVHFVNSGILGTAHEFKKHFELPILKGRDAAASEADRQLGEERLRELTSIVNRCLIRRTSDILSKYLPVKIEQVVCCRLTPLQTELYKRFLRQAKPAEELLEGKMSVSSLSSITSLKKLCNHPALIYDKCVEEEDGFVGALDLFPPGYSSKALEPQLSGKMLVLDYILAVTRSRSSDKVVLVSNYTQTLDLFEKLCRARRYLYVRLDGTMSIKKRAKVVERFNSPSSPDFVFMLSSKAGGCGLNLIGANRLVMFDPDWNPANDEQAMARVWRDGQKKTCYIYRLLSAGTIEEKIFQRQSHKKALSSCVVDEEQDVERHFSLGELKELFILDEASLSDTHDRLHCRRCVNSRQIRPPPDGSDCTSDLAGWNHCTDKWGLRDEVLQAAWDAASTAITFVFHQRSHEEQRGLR
FN deposition inh – fibronectin deposition inhibition; 0.086% of 350,000 active; AH1F fibroblasts, Alexa488-fibronectin deposition fluorescence, overnight; AID 743247; inhibition, % at 12.6 µM;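 active = mean inhibition across replicates of 30% or more, regardless of how many single replicates reach that level; inconclusive = mean under 30% yet at least half of replicates reach 30%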;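 also: positive control wells lacked labelled fibronectin entirely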
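Schedule: 1 h cell adhesion before compound, then overnight fibronectin incubation; test system: AH1F fibroblast monolayer depositing Alexa488-labelled fibronectin into matrix; quantity: 10000 AH1F cells per well; probe or stimulus: fluorescent fibronectin at 24 nM final; signal: fluorescence, ex 485 nm, em 525 nm; evaluation: percent inhibition as loss of matrix-bound fibronectin fluorescence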
DNA binding – counter-screen for Rad54 inhibitors: DNA binding compounds | shares compounds with RAD54 inh | Acridine orange-DNA displacement, fluorescence polarization, 20 min | AC50, µM (series often up to 35 µM), without a hit: top-dose activity change, negative = DNA binding | 8% of 460 active | AID 651673;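 active = signal drop giving an AC50 within twice the top valid tested concentration of each sample, actives reach about 35 µM in these data; inactive = activity opposite to expected, plus the rest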;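 also: polarization loss reports compound binding to salmon sperm DNA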
DNA binder FP – DNA binding artifact in RAD52 counter-screen; shares compounds with RAD52 anneal inh; Salmon sperm DNA/acridine orange FP displacement; AC50, µM; 8% of 1,000 active; AID 652128;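 active = fitted half-maximal concentration for signal loss at or below twice the highest dose tested, in every separate run, actives reach about 64 µM in these data; inconclusive = runs disagree, or flat partial signal loss, or poor fit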
Active calls of the source: *. The list is not random: actives were taken first. Their share in the collection is about 1.3%.

Cc1ccc(NC(=O)CN(C)CC(=O)Nc2ccc(F)c(F)c2F)c(Cl)c1 was read as PAX8 reporter 9.3, RAD52 anneal inh -10.0, RAD54 inh 2.0 and FN deposition inh -9.8.
Screening CCN(CC)CCN(C(=O)C1=COCCO1)c1nc2c(OC)ccc(OC)c2s1 returned PAX8 reporter 3.0, RAD52 anneal inh 88.1*, RAD54 inh 77.4*, FN deposition inh -2.3, DNA binding 10.3% and DNA binder FP inactive.
For COc1cc(C=C2C(=O)OC(C)(C)OC2=O)cc(Cl)c1OCC(=O)Nc1ccccc1 the results were PAX8 reporter 3.0, RAD52 anneal inh -16.5 and FN deposition inh 11.7.
For Cn1c(C(=O)NCCCN2CCOCC2)cc2c(=O)n(C)c3ccccc3c21 the results were PAX8 reporter -19.4, RAD52 anneal inh 15.0, RAD54 inh inconclusive, FN deposition inh 6.2 and DNA binding -19.9%.
COc1cc2ccccc2cc1C(=O)N(CCN(C)C)c1nc2c(OC)ccc(OC)c2s1 was read as PAX8 reporter 21.3, RAD52 anneal inh 94.3*, RAD54 inh 60.1*, FN deposition inh 6.6, DNA binding -4.7% and DNA binder FP inactive.
COc1ccc(S(=O)(=O)Nc2ccc3c(c2)C(=O)N([C@H](C)CO)C[C@@H](C)[C@@H](CN(C)S(=O)(=O)c2ccc(Cl)cc2)OCCCC[C@@H](C)O3)cc1 was read as PAX8 reporter 30.5, RAD52 anneal inh 16.7, RAD54 inh 1.2 and FN deposition inh 3.7.
`CC(C)Nc1ccc(Nc2ccnc3cc4ccccc4cc23)cc1` gave PAX8 reporter 97.5*, RAD52 anneal inh 99.0*, FN deposition inh 20.7 and DNA binder FP 22.4µM*.
For OCCN1CCN(CCCN2c3ccccc3Sc3ccc(C(F)(F)F)cc32)CC1 the results were PAX8 reporter 10.0, RAD52 anneal inh 55.9*, RAD54 inh inconclusive, FN deposition inh -8.5 and DNA binder FP inactive.
`CN(C)CCNC(=O)c1cccc(-c2cnc3c(NC=O)cc(-c4cccs4)cn23)c1` gave PAX8 reporter -20.7, RAD52 anneal inh 67.9*, RAD54 inh 62.9*, FN deposition inh 2.4, DNA binding -17.5% and DNA binder FP inactive.
Cc1ccc(C(=O)c2ccccc2C(=O)OCC(=O)Nc2cccc([N+](=O)[O-])c2)cc1 was read as RAD54 inh -1.4.
`CCN(CC)CCNC(=O)c1nn(-c2ccc(Cl)cc2)c2c1CCc1cc(OC)ccc1-2` gave PAX8 reporter 4.5, RAD52 anneal inh 65.6*, FN deposition inh -16.3 and DNA binder FP inactive.
For COC(=O)c1ccccc1OCCCCN1CC(C)OC(C)C1 (centres undefined) the results were PAX8 reporter 14.2 and RAD54 inh 8.1.
For CCN1C(=O)CCN(C2CCCC2)c2nc(Nc3ccc(C(=O)NC4CCN(C)CC4)cc3OC)ncc21 the results were PAX8 reporter -106.2, RAD52 anneal inh 63.1*, RAD54 inh inconclusive, FN deposition inh 17.6, DNA binding 2.8% and DNA binder FP inactive.
Screening COCCNC(=O)C(=O)NCC1OCCN1S(=O)(=O)c1cccs1 (centres undefined) returned PAX8 reporter -11.6, RAD52 anneal inh -13.5, RAD54 inh -10.3 and FN deposition inh -13.0.
`C=CCNc1nc(NCc2cccc(OC)c2)c2sc(-c3ccccc3)cc2n1` gave PAX8 reporter -8.7, RAD52 anneal inh 82.7*, RAD54 inh -2.8, FN deposition inh 1.5 and DNA binder FP inactive.
For CCN1CCN(c2cc(C)c3cc(NC(=S)N4CCCCC4)ccc3n2)CC1 the results were PAX8 reporter -29.9, RAD52 anneal inh 85.4*, RAD54 inh inconclusive, FN deposition inh 8.2, DNA binding -11.0% and DNA binder FP inactive.
CCc1cc(C(=O)N2CCCC(N3CCN(c4cccc(C(F)(F)F)c4)CC3)C2)n(C)n1 (centres undefined) was read as PAX8 reporter 4.7, RAD52 anneal inh 0.7, RAD54 inh 5.2 and FN deposition inh -1.1.
Screening C[C@H]1CN([C@@H](C)CO)C(=O)CCCn2nncc2CO[C@H]1CN(C)C(=O)c1cc(-c2ccccc2)on1 returned PAX8 reporter -18.9, RAD52 anneal inh -0.3, RAD54 inh 6.6 and FN deposition inh -11.0.
`CCN1CCN(C(=S)Nc2ccc3nc(N4CCN(C)CC4)cc(C)c3c2)CC1` gave PAX8 reporter 24.8, RAD52 anneal inh 89.0*, RAD54 inh 56.1*, FN deposition inh 17.4, DNA binding -0.2% and DNA binder FP inactive.
For C[C@@H](c1ccccc1)N1C[C@H](COCc2ccccc2)Oc2cc(N3CC[C@H](N(C)C)C3)ccc2S1(=O)=O the results were PAX8 reporter 34.9, RAD52 anneal inh 51.8*, FN deposition inh 1.7 and DNA binder FP inactive.
`Nc1nc(N)c2c(ccc3nccc32)[nH]1` gave PAX8 reporter 15.6, RAD52 anneal inh 77.2*, RAD54 inh 61.8*, FN deposition inh 4.1, DNA binding -14.3% and DNA binder FP inactive.
Cc1c(C)n(CCN(C)C)c2ccc(C(=O)OCCN(C)C)cc12 was read as PAX8 reporter -6.1, RAD52 anneal inh 102.8*, RAD54 inh 103.8*, FN deposition inh 15.9, DNA binding inactive and DNA binder FP inactive.
Screening O=C(CCC(C(=O)O)N1C(=O)c2ccccc2C1=O)Nc1ccccc1 (centres undefined) returned PAX8 reporter -13.0 and RAD52 anneal inh -11.6.
For O=C(c1cccnc1)N1CC(=O)N2[C@@H](CO)[C@H](c3ccc(/C=C/c4ccccc4)cc3)[C@@H]2C1 the results were PAX8 reporter -23.2 and RAD52 anneal inh -12.3.
For CC(=NN(Cc1ccccc1)c1ccccc1)c1ccccc1 the results were PAX8 reporter -10.8, RAD52 anneal inh -6.3 and FN deposition inh -3.6.
Screening COc1ccccc1N1CCN(S(=O)(=O)c2cc(Br)cnc2N)CC1 returned PAX8 reporter 11.1, RAD52 anneal inh -2.7, RAD54 inh 5.3 and FN deposition inh -3.1.
For CN1CCN(C2CN(C3CCCCC3)S(=O)(=O)C2)CC1 (centres undefined) the results were PAX8 reporter -0.2, RAD52 anneal inh -7.8 and RAD54 inh -7.7.
CCOC(=O)C(=O)CC(=O)c1ccc2c(c1)OCCO2 was read as PAX8 reporter 0.5, RAD52 anneal inh -19.6, RAD54 inh -3.1 and FN deposition inh 1.2.
For CCOC(=O)c1cnc2ccc(OCC)cc2c1NCCCN1CCOCC1 the results were PAX8 reporter 12.7, RAD52 anneal inh 70.3*, RAD54 inh 100.8*, FN deposition inh -4.3, DNA binding -4.0% and DNA binder FP inactive.
Screening C[C@@H]1CN([C@@H](C)CO)C(=O)Cc2cc(NC(=O)CCCN(C)C)ccc2O[C@@H]1CN(C)Cc1ccc(Oc2ccccc2)cc1 returned PAX8 reporter 9.0 and RAD52 anneal inh 39.1.
